Assay results: ChEMBL document CHEMBL1128234, “Isothiocyanate-substituted benzyl ether opioid receptor ligands derived from 6 beta-naltrexol” (J Med Chem, 1995)

How the values were obtained:
[1] = biological target: Kappa-type opioid receptor (Cavia porcellus) (UniProt P41144); experiment: Irreversible binding affinity at Opioid receptor kappa 1 was evaluated as % of control specific binding remaining washed at concentration of 20 (nM) using [3H]U-69593 radioligand
Procedure, shortened: (§1)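 Diluted guinea pig brain homogenate is exposed to ligand for 60 min at 25 °C; protected samples are first preincubated 15 min at 37 °C with 1 naloxone. Washed samples are diluted in ice-cold Tris pH 7.4, spun at 10000g for 15 min at 4 °C, then resuspended and incubated 15 min at 37 °C, twice. Read-out is standard radioligand binding, expressed as % of recovery-sample specific binding. Test ligands run in triplicate; reference averaged over three assays.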

[2] = biological target: Kappa-type opioid receptor (Cavia porcellus) (UniProt P41144); experiment: Irreversible binding affinity at Opioid receptor kappa 1 was evaluated as % of control specific binding remaining unwashed at concentration of 30 (nM) using [3H]U-69593 radioligand; procedure, shortened: as §1
Mu-type opioid receptor = Mu-type opioid receptor (Cavia porcellus, UniProt P97266); experiment: Inhibitory concentration was determined against Opioid receptor mu 1 using [3H]- DAMGO radioligand
Procedure, shortened: (§2)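 Guinea pig brain (minus cerebellum) homogenate in 0.05 M Tris pH 7.4, diluted 1:60 (0.8-1.5 mg protein/ml). Ligand tested in duplicate at nine concentrations; 60 min at 25 °C. Nonspecific binding defined with naloxone. Filtration, ice-cold buffer rinse, scintillation counting.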

[3] = biological target: Kappa-type opioid receptor (Cavia porcellus) (UniProt P41144); experiment: Irreversible binding affinity at Opioid receptor kappa 1 was evaluated as % of control specific binding remaining washed at concentration of 30 (nM) using [3H]U-69593 radioligand; procedure, shortened: as §1
[4] = biological target: Kappa-type opioid receptor (Cavia porcellus) (UniProt P41144); experiment: Irreversible binding affinity at Opioid receptor kappa 1 was evaluated as % of control specific binding remaining unwashed at concentration of 20 (nM) using [3H]U-69593 radioligand; procedure, shortened: as §1
[5] = biological target: Kappa-type opioid receptor (Cavia porcellus) (UniProt P41144); experiment: Irreversible binding affinity at Opioid receptor kappa 1 was evaluated as % of control specific binding remaining protected at concentration of 20 (nM) using [3H]U-69593 radioligand; procedure, shortened: as §1
[6] = biological target: Kappa-type opioid receptor (Cavia porcellus) (UniProt P41144); experiment: Irreversible binding affinity at Opioid receptor kappa 1 was evaluated as % of control specific binding remaining protected at concentration of 30 (nM) using [3H]U-69593 radioligand; procedure, shortened: as §1
[7] = biological target: Opioid receptors; mu/kappa/delta; experiment: Inhibitory concentration was determined against Opioid receptors using [3H]- bremazocine radioligand; type: protein assay, Cavia porcellus; procedure, shortened: as §2
[8] = biological target: Kappa-type opioid receptor (Cavia porcellus, UniProt P41144); experiment: Inhibitory concentration against Opioid receptor kappa 1 using [3H]- U-69,593 radioligand; procedure, shortened: as §2
[9] = biological target: Kappa-type opioid receptor (Cavia porcellus) (UniProt P41144); experiment: Irreversible binding affinity at Opioid receptor kappa 1 was evaluated as % of control specific binding remaining washed at concentration of 50 (nM) using [3H]U-69593 radioligand; procedure, shortened: as §1
[10] = biological target: Kappa-type opioid receptor (Cavia porcellus) (UniProt P41144); experiment: Irreversible binding affinity at Opioid receptor kappa 1 was evaluated as % of control specific binding remaining protected at concentration of 50 (nM) using [3H]U-69593 radioligand; procedure, shortened: as §1
[11] = biological target: Mu-type opioid receptor (Cavia porcellus) (UniProt P97266); experiment: Irreversible binding affinity at mu-receptor was evaluated as % of control specific binding remaining unwashed at concentration of 80 (nM) using [3H]DAMGO radioligand
Procedure, shortened: (§3)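 Guinea pig brain homogenate (less cerebellum) in 0.05 M Trizma pH 7.4, diluted 1:60. It was incubated with ligand 60 min at 25 °C, then diluted in ice-cold buffer and centrifuged 10000g. Washed samples were resuspended in buffer, incubated 15 min at 37 °C and recentrifuged. Binding used 1.0 nM [3H]DAMGO for 60 min at 25 °C, with filtration and counting. Nonspecific binding was set with 10 µM naloxone. Triplicates; % specific binding was taken relative to recovery controls.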

[12] = biological target: Kappa-type opioid receptor (Cavia porcellus) (UniProt P41144); experiment: Irreversible binding affinity at Opioid receptor kappa 1 was evaluated as % of control specific binding remaining unwashed at concentration of 50 (nM) using [3H]U-69593 radioligand; procedure, shortened: as §1
[13] = biological target: Mu-type opioid receptor (Cavia porcellus) (UniProt P97266); experiment: Irreversible binding affinity at mu-receptor was evaluated as % of control specific binding remaining washed at concentration of 80 (nM) using [3H]DAMGO radioligand; procedure, shortened: as §3
[14] = biological target: Kappa-type opioid receptor (Cavia porcellus) (UniProt P41144); experiment: Irreversible binding affinity at Opioid receptor kappa 1 was evaluated as % of control specific binding remaining protected at concentration of 90 (nM) using [3H]U-69593 radioligand; procedure, shortened: as §1
[15] = biological target: Mu-type opioid receptor (Cavia porcellus) (UniProt P97266); experiment: Irreversible binding affinity at mu-receptor was evaluated as % of control specific binding remaining protected at concentration of 35 (nM) using [3H]DAMGO radioligand; procedure, shortened: as §1
[16] = biological target: Mu-type opioid receptor (Cavia porcellus) (UniProt P97266); experiment: Irreversible binding affinity at mu-receptor was evaluated as % of control specific binding remaining washed at concentration of 35 (nM) using [3H]-DAMGO radioligand; procedure, shortened: as §3
[17] = biological target: Mu-type opioid receptor (Cavia porcellus) (UniProt P97266); experiment: Irreversible binding affinity at mu-receptor was evaluated as % of control specific binding remaining unwashed at concentration of 35 (nM) using [3H]DAMGO radioligand; procedure, shortened: as §3
[18] = biological target: Kappa-type opioid receptor (Cavia porcellus) (UniProt P41144); experiment: Irreversible binding affinity at Opioid receptor kappa 1 was evaluated as % of control specific binding remaining washed at concentration of 90 (nM) using [3H]-U-69,593 radioligand; procedure, shortened: as §1
[19] = biological target: Kappa-type opioid receptor (Cavia porcellus) (UniProt P41144); experiment: Irreversible binding affinity at Opioid receptor kappa 1 was evaluated as % of control specific binding remaining unwashed at concentration of 90 (nM) using [3H]U-69593 radioligand; procedure, shortened: as §1
[20] = biological target: Mu-type opioid receptor (Cavia porcellus) (UniProt P97266); experiment: Irreversible binding affinity at mu-receptor was evaluated as % of control specific binding remaining unwashed at concentration of 50 (nM) using [3H]DAMGO radioligand; procedure, shortened: as §3
[21] = biological target: Mu-type opioid receptor (Cavia porcellus) (UniProt P97266); experiment: Irreversible binding affinity at mu-receptor was evaluated as % of control specific binding remaining washed at concentration of 50 (nM) using [3H]DAMGO radioligand; procedure, shortened: as §3
[22] = biological target: Mu-type opioid receptor (Cavia porcellus) (UniProt P97266); experiment: Irreversible binding affinity at mu-receptor was evaluated as % of control specific binding remaining washed at concentration of 30 (nM) using [3H]DAMGO radioligand; procedure, shortened: as §3
[23] = biological target: Mu-type opioid receptor (Cavia porcellus) (UniProt P97266); experiment: Irreversible binding affinity at mu-receptor was evaluated as % of control specific binding remaining protected at concentration of 50 (nM) using [3H]DAMGO radioligand; procedure, shortened: as §1
[24] = biological target: Mu-type opioid receptor (Cavia porcellus) (UniProt P97266); experiment: Irreversible binding affinity at mu-receptor was evaluated as % of control specific binding remaining protected at concentration of 30 (nM) using [3H]DAMGO radioligand; procedure, shortened: as §1
[25] = biological target: Kappa-type opioid receptor (Cavia porcellus) (UniProt P41144); experiment: Irreversible binding affinity at Opioid receptor kappa 1 was evaluated as % of control specific binding remaining protected at concentration of 40 (nM) using [3H]U-69593 radioligand; procedure, shortened: as §1
[26] = biological target: Kappa-type opioid receptor (Cavia porcellus) (UniProt P41144); experiment: Irreversible binding affinity at Opioid receptor kappa 1 was evaluated as % of control specific binding remaining unwashed at concentration of 40 (nM) using [3H]U-69593 radioligand; procedure, shortened: as §1
[27] = biological target: Kappa-type opioid receptor (Cavia porcellus) (UniProt P41144); experiment: Irreversible binding affinity at Opioid receptor kappa 1 was evaluated as % of control specific binding remaining washed at concentration of 40 (nM) using [3H]U-69593 radioligand; procedure, shortened: as §1
[28] = biological target: Mu-type opioid receptor (Cavia porcellus) (UniProt P97266); experiment: Irreversible binding affinity at mu-receptor was evaluated as % of control specific binding remaining unwashed at concentration of 30 (nM) using [3H]DAMGO radioligand; procedure, shortened: as §3

Sequence of Mu-type opioid receptor (Cavia porcellus) (P97266 whole entry): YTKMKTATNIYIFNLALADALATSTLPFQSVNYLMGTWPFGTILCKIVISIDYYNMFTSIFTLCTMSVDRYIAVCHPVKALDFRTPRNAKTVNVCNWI
Sequence of Mu-type opioid receptor (P97266 whole entry): as above
Sequence of Kappa-type opioid receptor (Cavia porcellus) (P41144 whole entry): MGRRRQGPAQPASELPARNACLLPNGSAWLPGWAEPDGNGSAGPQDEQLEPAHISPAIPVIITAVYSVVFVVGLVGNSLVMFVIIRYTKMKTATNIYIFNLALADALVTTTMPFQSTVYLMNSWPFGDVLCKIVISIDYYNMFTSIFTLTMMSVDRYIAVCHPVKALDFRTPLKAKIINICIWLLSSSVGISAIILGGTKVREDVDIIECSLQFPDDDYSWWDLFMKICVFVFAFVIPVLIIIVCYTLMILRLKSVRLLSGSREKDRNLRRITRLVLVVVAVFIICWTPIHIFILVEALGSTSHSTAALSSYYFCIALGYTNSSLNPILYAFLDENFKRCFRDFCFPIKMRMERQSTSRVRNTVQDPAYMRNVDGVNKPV
Sequence of Kappa-type opioid receptor (P41144 whole entry): as above

Structure (SMILES): Oc1ccc2c3c1O[C@H]1[C@H](OCc4cccc(CN=C=S)c4)CC[C@@]4(O)C(C2)N(CC2CC2)CCC314 (stereo partly specified)
- Control [1]: 68%
- Control [2]: 22%
- IC50 (Mu-type opioid receptor): 0.019 µM
- Control [3]: 58%
- Control [4]: 56%
- Control [5]: 94%
- Control [6]: 73%
- IC50 [7]: 0.024 µM
- IC50 [8]: 0.006 µM

Structure (SMILES): Oc1ccc2c3c1O[C@H]1[C@H](OCc4cccc(N=C=S)c4)CC[C@@]4(O)C(C2)N(CC2CC2)CCC314 (stereo partly specified)
- Control [9]: 25%
- Control [10]: 25%
- Control [11]: 4%
- Control [12]: 12%
- Control [13]: 14%
- IC50 (Mu-type opioid receptor): 0.027 µM
- IC50 [7]: 0.027 µM
- IC50 [8]: 0.017 µM

Structure (SMILES): Oc1ccc2c3c1O[C@H]1[C@H](OCc4ccc(N=C=S)cc4)CC[C@@]4(O)C(C2)N(CC2CC2)CCC314 (stereo partly specified)
- Control [14]: 27%
- Control [15]: 48%
- IC50 (Mu-type opioid receptor): 0.0096 µM
- Control [16]: 46%
- Control [17]: 14%
- IC50 [7]: 0.022 µM
- Control [18]: 28%
- Control [19]: 14%
- IC50 [8]: 0.021 µM

Structure (SMILES): Oc1ccc2c3c1O[C@H]1[C@H](OCc4ccc(CN=C=S)cc4)CC[C@@]4(O)C(C2)N(CC2CC2)CCC314 (stereo partly specified)
- Control [20]: 22%
- Control [21]: 58%
- Control [22]: 56%
- Control [23]: 60%
- Control [1]: 68%
- Control [24]: 67%
- IC50 (Mu-type opioid receptor): 0.011 µM
- Control [4]: 61%
- Control [25]: 64%
- Control [5]: 95%
- Control [26]: 32%
- IC50 [7]: 0.021 µM
- Control [27]: 58%
- Control [28]: 59%
- IC50 [8]: 0.0074 µM
